The values below come from ChEMBL document CHEMBL3259768, “Structure-activity relationships for vitamin D3-based aromatic a-ring analogues as hedgehog pathway inhibitors” (J Med Chem, 2014).

SMILES strings stand for the structures.

Assay [1] in a line: Inhibition of hedgehog signaling pathway-mediated GLI1 mRNA expression in mouse C3H10T1/2 cells assessed as residual activity at 5 uM after 24 hrs by RT-PCR analysis relative to 20alpha-hydroxycholesterol/22(S)-hydroxycholesterol. The conditions noted are these: C3H 10T1/2. It counts as cell-based. Summed up: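 C3H10T1/2 cells co-treated with analogue and the oxysterol Hh activators 20α-hydroxycholesterol plus 22(S)-hydroxycholesterol (5 μM each) for 24 h. Gli1 mRNA measured by qPCR as % of OHC-only control (100%). Analogue at 5 μM, or at 0.5 μM where stated.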

In assay [2] the target is T1, Vitamin D3 receptor (Mus musculus) (UniProt P48281).
T1 sequence (whole entry): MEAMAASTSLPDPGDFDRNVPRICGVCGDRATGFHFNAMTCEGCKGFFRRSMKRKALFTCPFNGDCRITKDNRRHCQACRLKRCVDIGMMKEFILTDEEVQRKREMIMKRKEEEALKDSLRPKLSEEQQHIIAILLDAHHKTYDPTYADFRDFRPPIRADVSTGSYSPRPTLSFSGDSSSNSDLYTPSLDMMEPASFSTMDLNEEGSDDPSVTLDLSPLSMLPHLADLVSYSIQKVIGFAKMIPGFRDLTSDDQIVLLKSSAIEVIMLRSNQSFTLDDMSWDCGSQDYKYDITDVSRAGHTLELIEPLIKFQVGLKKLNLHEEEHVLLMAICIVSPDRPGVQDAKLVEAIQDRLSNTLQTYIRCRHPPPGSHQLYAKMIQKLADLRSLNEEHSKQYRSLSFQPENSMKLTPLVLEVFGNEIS
Briefly: Activation of VDR in mouse C3H10T1/2 cells assessed as upregulation of CYP24A1 mRNA expression at 5 uM after 24 hrs by RT-PCR analysis relative to DMSO-treated control. It counts as cell-based. The settings on record: C3H 10T1/2. Summed up: (§1)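 Cyp24A1 mRNA read by qPCR after 24 h exposure at 5 μM. Up-regulation normalized to DMSO control, set to 1.0.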

A short description of assay [3]: Inhibition of hedgehog signaling pathway-mediated GLI1 mRNA expression in mouse C3H10T1/2 cells after 24 hrs by RT-PCR analysis. Format: cell-based. The conditions noted are these: for inhibition: C3H 10T1/2; for IC50: C3H 10T1/2, 24 h. Summed up:
(§2)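 OHC-stimulated C3H10T1/2 cells (20α- and 22(S)-hydroxycholesterol, 5 μM each) given analogue at a range of concentrations. Gli1 and Ptch mRNA quantified by qPCR. IC50 given as mean ± SEM of at least two experiments run in triplicate.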

Assay [4] can be described thus: Inhibition of hedgehog signaling pathway-mediated PTCH mRNA expression in mouse C3H10T1/2 cells after 24 hrs by RT-PCR analysis. It counts as cell-based. The conditions noted are these: C3H 10T1/2, 24 h. The method, boiled down:
as §2

Assay [5] is described as follows: Inhibition of hedgehog signaling pathway-mediated GLI1 mRNA expression in mouse ASZ001 cells after 24 hrs by RT-PCR analysis. The conditions noted are these: ASZ001, 24 h. It counts as cell-based. Summed up:
(§3)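 ASZ001 (murine BCC) or DAOY (human medulloblastoma) cells given analogue at a range of concentrations. Gli1 and Ptch mRNA quantified by qPCR. IC50 given as mean ± SEM of at least two experiments in triplicate.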

For assay [6], the target named is T1, Vitamin D3 receptor (Mus musculus). The experiment in a line: Activation of VDR in mouse ASZ001 cells assessed as upregulation of CYP24A1 mRNA expression at 5 uM after 24 hrs by RT-PCR analysis relative to DMSO-treated control. It counts as cell-based. Summed up:
as §1

Assay [7] can be described thus: Inhibition of hedgehog signaling pathway-mediated GLI1 mRNA expression in human DaOY cells after 24 hrs by RT-PCR analysis. Format: cell-based. The method, boiled down:
as §3

The target of assay [8] is T2, Vitamin D3 receptor (Homo sapiens) (UniProt P11473).
T2 sequence (whole entry): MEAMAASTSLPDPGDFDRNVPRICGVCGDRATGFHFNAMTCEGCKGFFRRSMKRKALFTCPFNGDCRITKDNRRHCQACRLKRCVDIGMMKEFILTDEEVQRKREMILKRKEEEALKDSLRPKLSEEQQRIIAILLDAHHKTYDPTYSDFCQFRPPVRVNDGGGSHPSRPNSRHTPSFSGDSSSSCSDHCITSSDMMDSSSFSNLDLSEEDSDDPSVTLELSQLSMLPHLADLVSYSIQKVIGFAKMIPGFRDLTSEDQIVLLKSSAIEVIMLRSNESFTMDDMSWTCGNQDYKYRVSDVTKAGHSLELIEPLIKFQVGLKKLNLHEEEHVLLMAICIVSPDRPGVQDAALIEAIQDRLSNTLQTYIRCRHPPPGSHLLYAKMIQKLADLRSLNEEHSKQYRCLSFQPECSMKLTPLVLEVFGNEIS
The experiment in a line: Activation of VDR in human DaOY cells assessed as upregulation of CYP24A1 mRNA expression at 5 uM after 24 hrs by RT-PCR analysis relative to DMSO-treated control. Format: cell-based. The method, boiled down:
as §1

Assay [9] has as its target T2, Vitamin D3 receptor (Homo sapiens). Briefly: Competitive binding affinity to full length human VDR by fluorescence polarization assay. Summed up: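 Fluorescence polarization competition against a tight-binding fluorescent ligand on full-length human VDR. Tested at up to 100 μM, with calcitriol as positive control. At least two separate experiments.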
Assay [10] is described as follows: Inhibition of hedgehog signaling pathway-mediated PTCH mRNA expression in human DaOY cells after 24 hrs by RT-PCR analysis. Format: cell-based. Summed up: as §3

On to `CC(C)CCC[C@@H](C)[C@H]1CC[C@H]2[C@@H](OC(=O)c3ccco3)CCC[C@]12C`, for which the Activity in [1] is 95%. Also, the fold change (FC) in [2] worked out at 1.7.
For `CC(C)CCC[C@@H](C)[C@H]1CC[C@H]2[C@@H](OC(=O)c3ccoc3)CCC[C@]12C` the same measures were 91.5% and 2.2.
As to `CC(C)CCC[C@@H](C)[C@H]1CC[C@H]2[C@@H](OC(=O)c3cccc4ccccc34)CCC[C@]12C`, in assay [1], the Activity was 82.3%. Also, the fold change (FC) in [2] came to 2.7.
In the case of `CC(C)CCC[C@@H](C)[C@H]1CC[C@H]2[C@@H](OC(=O)c3ccccc3Cl)CCC[C@]12C`, in assay [1], the Activity is 109%. Moreover, the fold change (FC) in [2] is 0.9.
Turning to `CC(C)CCC[C@@H](C)[C@H]1CC[C@H]2[C@@H](OC(=O)c3ccccc3O)CCC[C@]12C`, the Activity in [1] is 115%. In addition, the fold change (FC) in assay [2] is 1.2.
`CC(C)CCC[C@@H](C)[C@H]1CC[C@H]2[C@@H](OC(=O)c3ccc(N)cc3)CCC[C@]12C`: the Activity in assay [1] was 15.4%; in assay [9] it was greater than 100 µM. The figures for the fold change (FC) in assay [2], in assay [6] and in assay [8] were 140, 2.1 and 2.2, respectively. Besides, the inhibition result in [3] was “Dose-dependent effect”. Also, the IC50 in assay [3] was 1 µM; in assay [4], 2.9 µM; in assay [5], 5.3 µM; in assay [7], greater than 10 µM; in assay [10] it was greater than 10 µM.
Take `CC(C)CCC[C@@H](C)[C@H]1CC[C@H]2[C@@H](OC(=O)c3cccnc3O)CCC[C@]12C`: in assay [1], the Activity came to 23%. Moreover, the fold change (FC) in assay [2] turned out to be 7.5.
For the molecule `COc1ccccc1C(=O)O[C@H]1CCC[C@]2(C)[C@@H]([C@H](C)CCCC(C)C)CC[C@@H]12`, in [1], the Activity came to 98%. The fold change (FC) in assay [2] came out at 0.9.
With `CC(C)CCC[C@@H](C)[C@H]1CC[C@H]2[C@@H](OC(=O)c3ncccc3O)CCC[C@]12C`, the Activity in [1] was found to be 36.5%. Moreover, the fold change (FC) in [2] was 3.1.
Taken in the same sequence, the figures for `CC(C)CCC[C@@H](C)[C@H]1CC[C@H]2[C@@H](OC(=O)c3cccc4cc(O)ccc34)CCC[C@]12C` were 103% and 4.7.
`CC(C)CCC[C@@H](C)[C@H]1CC[C@H]2[C@@H](OC(=O)c3ccsc3)CCC[C@]12C`: the Activity in assay [1] came out at 109%. In [2], the fold change (FC) was 1.3.
For `COc1ccc(C(=O)O[C@H]2CCC[C@]3(C)[C@@H]([C@H](C)CCCC(C)C)CC[C@@H]23)cc1` the same measures were 113% and 0.9.
Consider `CC(C)CCC[C@@H](C)[C@H]1CC[C@H]2[C@@H](OC(=O)c3ccc(N(C)C)cc3)CCC[C@]12C`, for which, in [1], the Activity was found to be 107%. Besides, the fold change (FC) in [2] was 1.4.
For the molecule `CC(C)CCC[C@@H](C)[C@H]1CC[C@H]2[C@@H](OC(=O)c3cc4ccccc4[nH]3)CCC[C@]12C`, the Activity in [1] was determined as 84.5%. In assay [2], the fold change (FC) is 2.7.
As for `CC(C)CCC[C@@H](C)[C@H]1CC[C@H]2[C@@H](OC(=O)c3ccccn3)CCC[C@]12C`, the Activity is 14.1% in assay [1] and greater than 100 µM in assay [9]. The fold change (FC) in [2] is 57.1; in [6], 4.8; in assay [8], 1.1. Also, the inhibition entry in assay [3] was “Dose-dependent effect”. The IC50 in [3] is 4.7 µM; in assay [4], 12.6 µM; in assay [5], 4.8 µM; in assay [7], greater than 10 µM; in assay [10], greater than 10 µM.
Turning to `CC(C)CCC[C@@H](C)[C@H]1CC[C@H]2[C@@H](OC(=O)c3ccc4ccccc4c3)CCC[C@]12C`, the Activity in assay [1] came to 77.4%. Moreover, the fold change (FC) in assay [2] turned out to be 3.
Take `CC(C)CCC[C@@H](C)[C@H]1CC[C@H]2[C@@H](O)CCC[C@]12C`: in [1], the Activity was found to be 46.4%. In addition, the fold change (FC) in assay [2] stood at 3.6.
Taken in the same sequence, the figures for `CC(C)CCC[C@@H](C)[C@H]1CC[C@H]2[C@@H](OC(=O)c3ccncc3)CCC[C@]12C` were 51.1% and 14.7.
Turning to `CC(C)CCC[C@@H](C)[C@H]1CC[C@H]2[C@@H](OC(=O)c3ccc(O)cc3)CCC[C@]12C`, the Activity is 2.4% in assay [1] and greater than 100 µM in [9]. In addition, the fold change (FC) was 18.8 in assay [2], 6.3 in assay [6] and 1.5 in assay [8]. Besides, in assay [3], the inhibition result is “Dose-dependent effect”. Also, the IC50 in assay [3] was 2.8 µM; in [4], 3.3 µM; in assay [5] it was 6.6 µM; in [7] it was greater than 10 µM; in [10], greater than 10 µM.
Turning to `CC(C)CCC[C@@H](C)[C@H]1CC[C@H]2[C@@H](OC(=O)c3ccc4cc(O)ccc4c3)CCC[C@]12C`, the Activity in assay [1] was 91.9%. The fold change (FC) in assay [2] is 0.8.
For `CC(C)CCC[C@@H](C)[C@H]1CC[C@H]2[C@@H](OC(=O)c3cccc(N)c3)CCC[C@]12C`, in assay [1], the Activity was 2.4%. The values for the fold change (FC) in assay [2], in assay [6] and in [8] were 24.3, 2.5 and 0.5, respectively. In addition, the inhibition entry in [3] is “Dose-dependent effect”. Further, the IC50 is 1.3 µM in [3]; 2.5 µM in assay [4]; 7.1 µM in [5]; 9.2 µM in assay [7]; greater than 10 µM in assay [10].
In the case of `CC(C)CCC[C@@H](C)[C@H]1CC[C@H]2[C@@H](OC(=O)c3cccnc3)CCC[C@]12C`, the Activity in assay [1] was determined as 20.7%. Also, the fold change (FC) in [2] came to 17.1.
Turning to `CC(C)CCC[C@@H](C)[C@H]1CC[C@H]2[C@@H](OC(=O)c3ccc(Cl)cc3)CCC[C@]12C`, the Activity in assay [1] was 77.7%. For the same molecule, the fold change (FC) in assay [2] worked out at 0.8.
For `CC(C)CCC[C@@H](C)[C@H]1CC[C@H]2[C@@H](OC(=O)c3cccs3)CCC[C@]12C`, the Activity in [1] was found to be 109%. Further, the fold change (FC) in assay [2] is 1.6.
Consider `CC(C)CCC[C@@H](C)[C@H]1CC[C@H]2[C@@H](OC(=O)c3cc(O)c(O)c(O)c3)CCC[C@]12C`, for which the Activity was 5.1% in [1] and greater than 100 µM in assay [9]. In addition, the fold change (FC) in assay [2] turned out to be 11; in [6], 1.3; in [8], 1. In addition, in [3], the inhibition entry is “Dose-dependent effect”. The IC50 in assay [3] was 1.1 µM; in assay [4], 1.3 µM; in [5], 8.1 µM; in assay [7], 9.2 µM; in assay [10], greater than 10 µM.
Turning to `CC(C)CCC[C@@H](C)[C@H]1CC[C@H]2[C@@H](OC(=O)c3cc(O)cc(O)c3)CCC[C@]12C`, the Activity in assay [1] was 8.6%; in [9] it was greater than 100 µM. Further, the fold change (FC) in assay [2] was determined as 19; in assay [6], 3.6; in assay [8] it was 0.3. The inhibition result in assay [3] was “Dose-dependent effect”. The IC50 in assay [3] is 1.8 µM; in [4], 4.5 µM; in assay [5], 4.1 µM; in assay [7], 5.7 µM; in assay [10], greater than 10 µM.
